Screens deposited in PubChem BioAssay by The Scripps Research Institute Molecular Screening Center.
Hits are enriched below; roughly 1.2% of the tested compounds scored in any of these assays.
proCasp7 act: activates human procaspase-7, counter-screen for procaspase-3 activators; P55210; activation, % at 8.5 µM; 0.093% of 330,000 active; AID 463210; recombinant procaspase-7, Ac-DEVD-pNA absorbance 405 nm; D23A/D198A/D206A triple mutant, cannot self-cleave; scale: DMSO 0, 5 µM enzyme 100;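 active means percent activation above the screen-wide mean plus 3 SD, cut at about 25% in these data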
Target sequence (P55210 whole entry D23A/D198A/D206A): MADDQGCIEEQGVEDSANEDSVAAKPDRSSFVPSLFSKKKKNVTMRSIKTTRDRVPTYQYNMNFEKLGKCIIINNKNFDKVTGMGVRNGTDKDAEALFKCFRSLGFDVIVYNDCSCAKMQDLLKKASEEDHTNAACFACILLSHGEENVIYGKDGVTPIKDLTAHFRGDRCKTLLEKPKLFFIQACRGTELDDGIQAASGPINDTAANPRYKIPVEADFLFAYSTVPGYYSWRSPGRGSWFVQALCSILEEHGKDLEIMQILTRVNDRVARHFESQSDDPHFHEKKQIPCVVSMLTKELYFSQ
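Test system: Procaspase-7 triple mutant (PC-7 D3A). Also added: Ac-DEVD-pNA substrate, 400 µM as added. Schedule: 1 h enzyme–compound preincubation and 2 h substrate reaction, both 25 °C. Signal: p-Nitroaniline absorbance at 405 nm, read at 0 and 120 min. Control set: low DMSO alone, high DMSO plus 5 µM PC-7.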
TPT1 inh: blocks Candida albicans tRNA 2'-phosphotransferase | recombinant caTPT1, FP RNA substrate dephosphorylation | inhibition, % at 5 µM | 0.81% of 300,000 active | AID 1962;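 active means inhibition above the mean of all tested compounds plus 3 SD, set per screening campaign, cut at about 24% in these data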
IDE cell activ: boosts human insulin-degrading enzyme activity in HEK cells. 0.073% of 340,000 active. P14735. AID 493087. activation, % at 5.96 µM. FAbeta-B cleavage, fluorescence polarization; 0% vehicle, 100% cell-free pure enzyme wells;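 active means activation above the mean of all tested compounds plus 3 SD, set per screening campaign, cut at about 17% in these data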
procasp3 activ: activators of human procaspase-3; P42574; recombinant procaspase-3 D3A, Ac-DEVD-pNA absorbance 405 nm; activation, % at 8.5 µM; 0.11% of 330,000 active; AID 463141;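 active means activation above the mean of all tested compounds plus 3 SD, cut at about 21% in these data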
Target sequence (P42574 whole entry D9A/D28A/D175A): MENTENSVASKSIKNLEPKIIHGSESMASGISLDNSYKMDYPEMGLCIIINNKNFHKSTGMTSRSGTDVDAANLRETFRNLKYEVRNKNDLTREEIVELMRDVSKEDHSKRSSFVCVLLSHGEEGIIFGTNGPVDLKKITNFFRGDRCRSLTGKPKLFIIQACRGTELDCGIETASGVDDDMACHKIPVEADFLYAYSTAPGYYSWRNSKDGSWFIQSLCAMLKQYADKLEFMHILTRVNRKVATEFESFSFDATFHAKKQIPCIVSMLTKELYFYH
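assay system = Procaspase-3 D3A mutant | signal = absorbance at 405 nm, 0 and 120 min | times = 1 h preincubation plus 2 h reaction at 25 °C | repeats = single replicate | read-out = % activation between DMSO and enzyme-spiked controls | medium = Zinc-free HEPES saline buffer with Triton X-100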
IDE cell inh: inhibits human insulin-degrading enzyme in HEK cells; 0.41% of 320,000 active; inhibition, % at 5.59 µM; FAbetaB cleavage, fluorescence polarization; AID 434962;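 active means percent inhibition above the average of all tested compounds plus 3 SD, set per screening campaign, cut at about 16% in these data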;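 further: IDE supplied by intact live HEK cells; FP after avidin binding of uncleaved biotin substrate so inhibition keeps polarization high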
caTPT1 confirm: confirmation of Candida albicans TPT1 inhibitors. shares compounds with TPT1 inh. inhibition, % at 5 µM. recombinant caTPT1, fluorescence polarization, RNase T1 coupled. 74% of 2,400 active;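 active means inhibition above the primary screen limit, the mean inhibition of all tested compounds plus 3 SD, cut at about 25% in these data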
RNase T1 inh: RNase T1 inhibition in TPT1 counter-screen; shares compounds with TPT1 inh; RNase T1 cleavage, fluorescence polarization, 1536-well; inhibition, % at 5 µM; 83% of 2,400 active;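 active means inhibition above the solvent-only control well mean plus 3 SD, limit set per screening run, cut at about 23% in these data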;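 further: inhibitors block cleavage so intact labeled substrate keeps polarization high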
Target sequence (P00651 whole entry, looked up): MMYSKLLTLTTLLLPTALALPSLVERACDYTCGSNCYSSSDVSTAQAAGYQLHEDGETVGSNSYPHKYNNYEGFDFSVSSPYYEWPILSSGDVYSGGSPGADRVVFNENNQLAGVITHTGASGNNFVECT
Each line names hits and unclear results; the compound was inactive in the other large screens (follow-up assays come after a bar, where shown).

O=C(O)CCCN1C(=O)/C(=C\c2ccc(-c3nc4ccccc4s3)o2)SC1=S	TPT1 inh 30 | caTPT1 confirm 48 | RNase T1 inh 75
Cc1c(C#N)c(O)[nH]c(=O)c1N=Nc1ccc(Br)cc1C(=O)O	TPT1 inh 28.7 | caTPT1 confirm 43.2 | RNase T1 inh 64.6
COc1ccc(/C=N/n2c(C)nc3sc(C)c(C)c3c2=O)cc1	none (no result: IDE cell activ)
CCOC(=O)c1ccc(NCCc2ccc(OC)c(OC)c2)c(N)c1	none
Nc1nc(Sc2c([N+](=O)[O-])cc(C(F)(F)F)cc2[N+](=O)[O-])n[nH]1	none
CCOC(=O)c1sc2nc3c(SCCC#N)cc(C(=O)c4cc(F)ccc4O)cn3c(=O)c2c1C	TPT1 inh 48.2 | caTPT1 confirm 27.2 | RNase T1 inh 31.5
O=C(N/N=C/c1sc2ccccc2c1O)c1cccc2ccccc12	TPT1 inh 136 | caTPT1 confirm 143 | RNase T1 inh 134
CCN(CC)c1ccc2cc(S(=O)(=O)c3ccc(Cl)cc3)c(=O)oc2c1	TPT1 inh 85.6 | caTPT1 confirm 98.3 | RNase T1 inh 104.3
COc1cc(/C=C2\SC(=Nc3cccnc3)NC2=O)cc(OC)c1OC	TPT1 inh 52.1 (no result: IDE cell activ) | caTPT1 confirm 72.8 | RNase T1 inh 84.4
Oc1c(C=Nc2cccc3cccnc23)sc2ccccc12	TPT1 inh 171.8, IDE cell inh 49.3 (no result: IDE cell activ) | caTPT1 confirm 151.5 | RNase T1 inh 138.0
Cc1ccc(C(=O)NC(=O)CSc2nncn2C)cc1	none
O=C1CC(=O)N(CCc2ccccc2)C(=O)N1CCc1ccccc1	TPT1 inh 40 | caTPT1 confirm inactive | RNase T1 inh inactive
CN1CCc2c(sc(NC(=O)c3ccc(S(=O)(=O)N4CCCC4)cc3)c2C(N)=O)C1	TPT1 inh 115.9 | caTPT1 confirm 132.8 | RNase T1 inh 133.7
O=C(NC(=S)Nc1nc2ccc(F)cc2s1)c1ccco1	none
Nc1c(C(=O)Nc2ccccc2)sc2nc(-c3ccco3)ccc12	none
Cc1ccc(-c2cc(C(=O)N/N=C/c3ccc([N+](=O)[O-])o3)c3ccccc3n2)o1	none (no result: proCasp7 act, TPT1 inh, procasp3 activ, IDE cell inh)
CCOc1ccc(N2CC(O)=C(c3nc4ccccc4c(=O)[nH]3)C2=N)cc1	none
COc1ccc(Cl)cc1C(=O)NCCCSc1ccccc1	none
CC1CC1C(=O)OCC(=O)N(C)c1c(N)n(Cc2ccccc2)c(=O)[nH]c1=O (stereo not drawn)	none
N#Cc1ccccc1Cn1cc(/C=N/Nc2ccc([N+](=O)[O-])cn2)c2ccccc21	TPT1 inh 36.6 | caTPT1 confirm 81.8 | RNase T1 inh 89.5
COc1ccc(C)cc1Nc1n[n+](-c2ccccc2)c(-c2ccc(N(C)C)cc2)s1	TPT1 inh 51 | caTPT1 confirm 90 | RNase T1 inh 99
COCCN1CCN(C(=O)c2ccc3oc(CCc4ccccc4)nc3c2)CC1	none
CN(C)c1ccc(/C=C/C(=O)c2ccccc2O)cc1	TPT1 inh 68 | caTPT1 confirm 55 | RNase T1 inh 64
Cc1ccsc1C1CC(=O)OC2=C1C(=O)CC(C)(C)C2 (stereo not drawn)	TPT1 inh 109.0 (no result: IDE cell activ) | caTPT1 confirm inactive | RNase T1 inh inactive
Cc1ccc(S(=O)(=O)c2c(N)n(Cc3ccco3)c3nc4ccccc4nc23)cc1	TPT1 inh 27.3 | caTPT1 confirm inactive | RNase T1 inh 29.0
CCN(CC)c1ccc(N=Nc2ncn[nH]2)cc1	TPT1 inh 24.6 (no result: IDE cell activ) | caTPT1 confirm 24.3 | RNase T1 inh 35.4
CO/N=C\Cc1oc(=O)c(NC(=O)c2ccccc2)cc1C(=O)OC	none
COc1ccc(NC(=O)Nc2ccc3c(c2)CC(=O)N([C@H](C)CO)C[C@@H](C)[C@H](CN(C)C(=O)Nc2ccccc2)O3)cc1	none (no result: TPT1 inh)
Cc1ccc(NC(=S)N2CCCC(O)C2)cc1 (stereo not drawn)	none
Cc1ccc(/C=C2/NC(=O)N(Cc3ccccc3F)C2=O)s1	TPT1 inh 68.8 | caTPT1 confirm 85.5 | RNase T1 inh 86.4
O=S(=O)(CCN1C=CC(C(F)(F)F)=NCC1)c1ccc(Cl)cc1Cl	none
Cc1ccc2[nH]c(=O)c(C(c3nnnn3Cc3ccccc3)N3CCc4ccccc43)cc2c1 (stereo not drawn)	none
O=C(O)CCN1C(=O)/C(=C/c2ccc(-c3nc4ccccc4s3)o2)SC1=S	TPT1 inh 31 | caTPT1 confirm 46 | RNase T1 inh 66
CCOC(=O)C1CCN(S(=O)(=O)CCNC(=O)c2ccc(F)cc2)CC1	none
Cc1ccc2nc(N3CCN(C)CC3)c(C#N)cc2c1	none
O=[N+]([O-])c1ccc(C[n+]2cccc3ccccc32)cc1	TPT1 inh 56.4 | caTPT1 confirm 26.8 | RNase T1 inh 36.2
Nc1nc(-c2ccccc2)c(-c2ccccc2)n1N	TPT1 inh 50.9 | caTPT1 confirm 29.1 | RNase T1 inh 38.1
COc1ccc(Nc2nc(N3CCN(S(=O)(=O)N(C)C)CC3)nc3ccccc23)cc1	none
C=CCN(C(=O)CSc1nc2c(sc3ccccc32)c(=O)n1CCN(CC)CC)c1ccccc1	none
Cc1ccc(C(=O)OCC(=O)N(Cc2ccccc2)C(C)C)cc1C	none (no result: TPT1 inh)
CN1CCc2c(sc3c2C(=O)NC(c2cn(Cc4ccccc4)c4ccccc24)N3)C1 (stereo not drawn)	TPT1 inh 67 | caTPT1 confirm 75 | RNase T1 inh 85
O=S(=O)(NCCc1ccc2c(c1)OCCO2)c1cccs1	TPT1 inh 26.1 | caTPT1 confirm inactive | RNase T1 inh 26.6
CC(C)(C)c1cnnn1-c1ccc(/C=N/Nc2ccc([N+](=O)[O-])cc2)cc1	TPT1 inh 26 | caTPT1 confirm 40 | RNase T1 inh 53
COc1cccc(NCc2cc(=O)oc3cc(C)c(C(C)C)cc23)c1	none
CN1CCc2c(sc(NC(=O)c3ccc(S(=O)(=O)N4CCOCC4)cc3)c2C(N)=O)C1	TPT1 inh 90.0 | caTPT1 confirm 100.6 | RNase T1 inh 110.7
O=C(Nc1ccc(S(=O)(=O)Nc2nccs2)cc1)c1cnc(Cl)c(Cl)c1	TPT1 inh 32.9 | caTPT1 confirm 30.8 | RNase T1 inh 47.6
COc1ccc(C(=O)N/N=C/C(=O)c2ccccc2)cc1	none (no result: proCasp7 act, TPT1 inh, procasp3 activ, IDE cell inh)
O=C1N/C(=C/c2cccs2)C(=O)N1Cc1ccccc1F	none
CCOc1cc2c(cc1/C=C/c1noc(C)c1[N+](=O)[O-])OC(C)C2 (stereo not drawn)	TPT1 inh 75 | caTPT1 confirm 73 | RNase T1 inh 83
CCCCc1nnc(NC(=O)CSCc2cc(=O)n3cc(C)sc3n2)s1	none
